Source: PubChem
Most compounds without a hit are left out; they make up all but 2.2% or so of the library.
HTRA1 inh = HTRA1 serine protease inhibitors, primary screen, biochemical, fluorescence polarization, HTS; hit rate 0.5% among 340,000; recombinant HTRA1, FP-rhodamine activity-based probe; inhibition, % at 5.96 µM; Q92743; AID 504803, 2011; in the data active means inhibition above about 36%
TDP2 inh = human TDP2 enzyme inhibitors, primary screen, biochemical, epi absorbance, recombinant enzyme. Tyrosyl-DNA phosphodiesterase 2 (Homo sapiens), O95551. T5PNP hydrolysis, p-nitrophenol absorbance 415 nm. inhibition, % at 12.8 µM. hit rate 0.34% among 370,000. AID 720702, 2013;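 active means inhibition above the mean of all tested compounds plus 3 SD, set per campaign, cut at about 25% in these data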
Target sequence (O95551 whole entry, looked up): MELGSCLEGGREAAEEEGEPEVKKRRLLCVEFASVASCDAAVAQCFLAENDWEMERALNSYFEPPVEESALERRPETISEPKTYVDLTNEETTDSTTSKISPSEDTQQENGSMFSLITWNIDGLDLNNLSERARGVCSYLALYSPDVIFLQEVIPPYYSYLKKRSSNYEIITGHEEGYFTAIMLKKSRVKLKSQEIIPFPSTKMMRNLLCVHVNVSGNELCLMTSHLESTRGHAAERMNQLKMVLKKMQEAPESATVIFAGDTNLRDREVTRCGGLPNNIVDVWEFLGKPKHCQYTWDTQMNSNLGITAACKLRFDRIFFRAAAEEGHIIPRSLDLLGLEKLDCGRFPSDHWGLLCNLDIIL
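Assay system: Recombinant human TDP2 | Quantity: 120 nM TDP2 per well | Incubation: 2 h at 37 °C | Signal: Epi absorbance | Evaluation: Percent inhibition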
LEDGF integ inh = blockers of LEDGF/p75-dependent integrase strand transfer – biochemical, TR-FRET, high throughput, primary screen | HIV-1 integrase (with human LEDGF/p75) | TR-FRET IN-LEDGF/p75 DNA integration, Eu/Cy5 | inhibition, % at 3.7 µM | hit rate 0.64% among 370,000;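 active means inhibition above the screen-wide mean plus 3 SD, cut at about 13% in these data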;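 further: signal is the Cy5 over europium emission ratio at 671 and 618 nm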
ABHD4 inh = ABHD4 inhibitors, primary screen, biochemical, fluorescence polarization, mouse | purified mABHD4, FP-Rh probe fluorescence polarization | inhibition, % at 8.92 µM | hit rate 0.54% among 370,000 | AID 720543, 2013;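 active means inhibition exceeding the mean over every tested compound plus 3 SD, cut at about 30% in these data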
Target sequence (Q8VD66 whole entry, looked up): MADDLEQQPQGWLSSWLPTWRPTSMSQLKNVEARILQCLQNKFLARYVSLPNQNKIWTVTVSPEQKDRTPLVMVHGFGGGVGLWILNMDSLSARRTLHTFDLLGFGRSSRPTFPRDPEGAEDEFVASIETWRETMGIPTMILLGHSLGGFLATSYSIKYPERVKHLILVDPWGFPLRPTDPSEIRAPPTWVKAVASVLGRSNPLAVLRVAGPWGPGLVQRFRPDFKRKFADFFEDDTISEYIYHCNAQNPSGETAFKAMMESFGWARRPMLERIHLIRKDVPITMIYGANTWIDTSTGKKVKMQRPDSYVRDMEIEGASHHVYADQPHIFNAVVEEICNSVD
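Material: mouse ABHD4 enzyme, wild type; Benchmarks: S159A mutant high control, sample median low control; Buffer or medium: HEPES pH 7.0, NaCl, Pluronic buffer; Signal: fluorescence polarization; Read-out: percent inhibition of probe binding, normalized to plate controls; Timing: pre-incubation 45 min, probe exposure 60 min, at 25 °C; Dosing: 8.92 µM, single dose.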
SIAE primary = human SIAE inhibitors, primary screen, biochemical, fluorescence polarization, FP-Rh probe, 1536-well HTS | inhibition, % at 9.66 µM | AID 1053197, 2014 | hit rate 0.69% among 370,000 | SIAE FP-Rh probe binding | Sialate O-acetylesterase (Homo sapiens), Q9HAT2;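 active means inhibition above a cutoff: mean of compounds within the control limits plus 3 SD of those, cut at about 17% in these data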
TCR CD3 inh = inhibitors of human TCR-CD3 interaction, primary screen, biochemical, fluorescence, TAMRA-labeled TCR probe; T-cell receptor (TCR); inhibition, % at 9.4 µM; hit rate 0.37% among 360,000; in the data active means inhibition above about 19%;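 further: recombinant mutant TCR 2C K166C tagged with TAMRA read by polarization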
TDP2 confirm = human TDP2 enzyme inhibitors, retest, confirmation, biochemical, epi absorbance, recombinant enzyme. shares compounds with TDP2 inh. inhibition, % at 12.8 µM. hit rate 22% among 1,100. absorbance read-out; in the data active means inhibition above about 25%
IN multimer act = HIV-1 IN multimer formation enhancers, counter-screen for LEDGF/p75 integration inhibitor project, biochemical, TR-FRET | shares compounds with LEDGF integ inh | AID 1053131, 2014 | hit rate 17% among 2,000 | activation, % at 7.7 µM | TR-FRET HIV-1 integrase multimerization; in the data active means activation above about 8.9%
TRFRET interf = TR-FRET optical interference artefacts, confirmation, artefact control for LEDGF/p75-dependent integration inhibitor project, biochemical, HIV-1 IN multimerization. TR-FRET optical interference counterscreen. AID 1053135, 2014. 2,000 tested, under 10 active. inhibition, % at 7.7 µM. shares compounds with LEDGF integ inh;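 active means inhibition above the mean over all tested compounds plus 3 SD, which no compound reached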
LEDGF integ conf = inhibitors of HIV-1 IN-LEDGF/p75 DNA integration, confirmation, biochemical, TR-FRET | shares compounds with LEDGF integ inh | TR-FRET LEDGF/p75-dependent HIV-1 integration | inhibition, % at 3.7 µM | hit rate 36% among 2,000; in the data active means inhibition above about 14%
A number is an active result.

What do the screens show for `CCc1nnc(N/N=C/c2ccc(O)c(OC)c2)n1N`?
HTRA1 inh: inactive; TDP2 inh: 79; LEDGF integ inh: 55; ABHD4 inh: inactive; SIAE primary: inactive; TCR CD3 inh: inactive; TDP2 confirm: inactive; IN multimer act: inactive; TRFRET interf: inactive; LEDGF integ conf: inactive

What do the screens show for `CCOCCCNC(=O)CSCc1nc(-c2ccc(SC)cc2)oc1C`?
HTRA1 inh: inactive; TDP2 inh: inactive; LEDGF integ inh: inactive; ABHD4 inh: inactive; SIAE primary: inactive; TCR CD3 inh: inactive

How did Nc1ccc(N2CCOCC2)c2nonc12 do in these assays?
HTRA1 inh: inactive; TDP2 inh: 92; LEDGF integ inh: 22; ABHD4 inh: inactive; SIAE primary: inactive; TCR CD3 inh: inactive; TDP2 confirm: 36; IN multimer act: inactive; TRFRET interf: inactive; LEDGF integ conf: inactive

What do the screens show for `Cc1ccc(NCSc2ccc(Cl)cc2)cc1`?
HTRA1 inh: inactive; TDP2 inh: inactive; LEDGF integ inh: inactive; ABHD4 inh: inactive; SIAE primary: inactive; TCR CD3 inh: inactive

What do the screens show for `Cc1cc(NC2=CC(=O)C(=O)c3ccccc32)no1`?
HTRA1 inh: inactive; TDP2 inh: 29; LEDGF integ inh: 16; ABHD4 inh: inactive; SIAE primary: inactive; TCR CD3 inh: inactive; TDP2 confirm: 69; IN multimer act: inactive; TRFRET interf: inactive; LEDGF integ conf: 52

Results for Cc1ccc(NC(=O)COC(=O)c2cc(-c3cccs3)nn2-c2ccccc2)cc1[N+](=O)[O-] ?
HTRA1 inh: inactive; TDP2 inh: inactive; LEDGF integ inh: inactive; ABHD4 inh: inactive; SIAE primary: inactive; TCR CD3 inh: inactive

Results for CCC(=O)Nc1ccc2c(c1)C(=O)N(C)[C@@H]1CC[C@@H](CC(=O)NCCN3CCCCC3)O[C@H]1CO2 ?
TDP2 inh: inactive; LEDGF integ inh: inactive; ABHD4 inh: inactive; SIAE primary: inactive

How did O=C(/C=C/c1ccco1)Nc1cccc(C(=O)Nc2ccccc2C(=O)O)c1 do in these assays?
HTRA1 inh: inactive; TDP2 inh: 28; LEDGF integ inh: 19; ABHD4 inh: inactive; SIAE primary: inactive; TCR CD3 inh: inactive; TDP2 confirm: inactive; IN multimer act: inactive; TRFRET interf: inactive; LEDGF integ conf: inactive

Results for Cn1c(O)c(C=Nc2ccc(N3CCOCC3)cc2)c(=O)n(C)c1=S ?
HTRA1 inh: inactive; TDP2 inh: inactive; LEDGF integ inh: inactive; ABHD4 inh: inactive; SIAE primary: inactive; TCR CD3 inh: inactive

How did C=CCN1C(=O)[C@@H](CC(=O)N2CCSCC2)[C@]2(C(=O)OC)CCCCC=C12 do in these assays?
TDP2 inh: inactive; LEDGF integ inh: inactive; ABHD4 inh: inactive; SIAE primary: inactive

What do the screens show for `CCc1nnc(N/N=C\c2ccc(OC(C)=O)c(OC)c2)n1N`?
HTRA1 inh: inactive; TDP2 inh: 54; LEDGF integ inh: 30; ABHD4 inh: inactive; SIAE primary: inactive; TCR CD3 inh: inactive; TDP2 confirm: inactive; IN multimer act: inactive; TRFRET interf: inactive; LEDGF integ conf: inactive

What do the screens show for `COc1ccc(S(=O)(=O)Nc2cc(SCC(=O)O)c(O)c3ccccc23)cc1`?
HTRA1 inh: inactive; TDP2 inh: 43; LEDGF integ inh: 21; ABHD4 inh: 49; SIAE primary: inactive; TCR CD3 inh: inactive; TDP2 confirm: 50; IN multimer act: inactive; TRFRET interf: inactive; LEDGF integ conf: 33

What do the screens show for `CCOc1cccc(OCCn2cnc3ccccc3c2=O)c1`?
HTRA1 inh: inactive; TDP2 inh: inactive; LEDGF integ inh: inactive; ABHD4 inh: inactive; SIAE primary: inactive; TCR CD3 inh: inactive

How did O=C(/C=C/c1ccco1)NC(=S)Nc1ccc(C(=O)O)cc1 do in these assays?
HTRA1 inh: inactive; TDP2 inh: 40; LEDGF integ inh: 63; ABHD4 inh: inactive; SIAE primary: inactive; TCR CD3 inh: inactive; TDP2 confirm: inactive; IN multimer act: 37; TRFRET interf: inactive; LEDGF integ conf: 53

What do the screens show for `CC(=O)N(/N=C1\Sc2ccccc2C1=O)c1ccccc1C`?
HTRA1 inh: inactive; TDP2 inh: 63; LEDGF integ inh: 34; ABHD4 inh: inactive; SIAE primary: inactive; TCR CD3 inh: inactive; TDP2 confirm: 63; IN multimer act: inactive; TRFRET interf: inactive; LEDGF integ conf: 44

Results for CC1=NN(c2ccc(C)cc2C)C(=O)C1C(c1ccccc1O)C1C(=O)N(c2ccc(C)cc2C)N=C1C (configuration not stated) ?
HTRA1 inh: inactive; TDP2 inh: 79; LEDGF integ inh: 29; ABHD4 inh: inactive; SIAE primary: inactive; TCR CD3 inh: inactive; TDP2 confirm: inactive; IN multimer act: inactive; TRFRET interf: inactive; LEDGF integ conf: inactive

What do the screens show for `Cc1[nH][nH]c(=O)c1C(c1c(C)[nH][nH]c1=O)c1cn(Cc2ccccc2Cl)c2ccccc12`?
HTRA1 inh: inactive; TDP2 inh: 55; LEDGF integ inh: 20; ABHD4 inh: inactive; SIAE primary: inactive; TCR CD3 inh: inactive; TDP2 confirm: 34; IN multimer act: inactive; TRFRET interf: inactive; LEDGF integ conf: inactive

How did CCc1nnc(N/N=C/c2cc(Br)c(O)cc2O)n1N do in these assays?
HTRA1 inh: inactive; TDP2 inh: 37; LEDGF integ inh: 50; ABHD4 inh: inactive; SIAE primary: inactive; TCR CD3 inh: inactive; TDP2 confirm: inactive; IN multimer act: 11; TRFRET interf: inactive; LEDGF integ conf: inactive

How did CCOc1cc(/C=N/Nc2nnc(C)n2N)ccc1OC(C)=O do in these assays?
HTRA1 inh: inactive; TDP2 inh: 43; LEDGF integ inh: 30; ABHD4 inh: inactive; SIAE primary: inactive; TCR CD3 inh: inactive; TDP2 confirm: inactive; IN multimer act: inactive; TRFRET interf: inactive; LEDGF integ conf: inactive
